High-throughput results as filed in PubChem BioAssay.
Sampled rows, rich in hits. Any-hit rate of the full collection: about 2.6%.
PRMT1 inh – PRMT1 methyltransferase inhibitors, primary screen, biochemical, fluorescence polarization. AID 652257, 2013. Protein arginine N-methyltransferase 1 (Homo sapiens), Q99873. 1.3% of 370,000 active. recombinant PRMT1, activity-based probe fluorescence polarization. inhibition, % at 2.79 µM;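 active = inhibition above about 21% made by adding two undisclosed values, limit read from the data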
HTRA1 inhibitor – HTRA1 serine protease inhibitors, primary screen, biochemical, fluorescence polarization, HTS. AID 504803, 2011. inhibition, % at 5.96 µM. recombinant HTRA1, FP-rhodamine activity-based probe. 0.5% of 340,000 active. Q92743; in the data active = inhibition above about 36%;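 note: 0% = enzyme with DMSO and 100% = wells lacking enzyme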
TCR CD3 inh – inhibitors of human TCR-CD3 interaction, primary screen, biochemical, fluorescence, TAMRA-labeled TCR probe; inhibition, % at 9.4 µM; AID 651800, 2012; 0.37% of 360,000 active; T-cell receptor (TCR); in the data active = inhibition above about 19%;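 note: recombinant mutant TCR 2C K166C tagged with TAMRA read by polarization; 0% = receptor in buffer alone and 100% = receptor with positive control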
mABHD4 FP – ABHD4 inhibitors, primary screen, biochemical, fluorescence polarization, mouse; (Lyso)-N-acylphosphatidylethanolamine lipase (Mus musculus), Q8VD66; purified mABHD4, FP-Rh probe fluorescence polarization; inhibition, % at 8.92 µM; 0.54% of 370,000 active; AID 720543, 2013;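 active = inhibition exceeding the mean over every tested compound plus 3 SD, cut at about 30% in these data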;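 note: 0% = plate median of compound wells and 100% = S159A mutant with DMSO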
Target sequence (Q8VD66 whole entry, looked up): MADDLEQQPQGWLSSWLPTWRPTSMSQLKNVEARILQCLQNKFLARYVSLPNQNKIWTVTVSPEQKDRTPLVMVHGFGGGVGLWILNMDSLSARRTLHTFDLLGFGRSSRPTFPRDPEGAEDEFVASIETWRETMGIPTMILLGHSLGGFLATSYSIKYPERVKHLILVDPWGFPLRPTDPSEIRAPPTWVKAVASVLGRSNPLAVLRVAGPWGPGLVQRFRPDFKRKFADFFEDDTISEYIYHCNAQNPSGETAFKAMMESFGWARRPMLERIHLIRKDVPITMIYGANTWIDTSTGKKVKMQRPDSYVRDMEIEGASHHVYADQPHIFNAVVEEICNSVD
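Test system: mABHD4 protein | Buffer or medium: HEPES pH 7.0 buffer, 150 mM NaCl, 0.01% Pluronic F-127 | Probe or stimulus: FP-Rh fluorescent activity-based probe, added after compound pre-incubation | Timing: Pre-incubation 45 min, probe exposure 60 min, at 25 °C | Technique: Fluorescence polarization, excitation 525 nm, emission 598 nm, BODIPY TMR filters | Repeats: Single well per compound (singlicate)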
SIAE inh – human SIAE inhibitors, primary screen, biochemical, fluorescence polarization, FP-Rh probe, 1536-well HTS; inhibition, % at 9.66 µM; SIAE FP-Rh probe binding; AID 1053197, 2014; 0.69% of 370,000 active;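 active = inhibition above a cutoff: mean of compounds within the control limits plus 3 SD of those, cut at about 17% in these data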;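 note: 0% = plate median of compound wells and 100% = probe without SIAE protein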
PRMT1 confirm – PRMT1 methyltransferase inhibitors, confirmation, biochemical, fluorescence polarization, triplicate; shares compounds with PRMT1 inh; recombinant His-PRMT1, activity-based probe fluorescence polarization; inhibition, % at 2.79 µM; 42% of 3,300 active; AID 687036, 2013;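 active = mean inhibition across replicates above the hit cutoff derived for the earlier primary screen, cut at about 22% in these data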
* hit, by the source's call.

`COc1cccc(NC(=O)CCC(=O)Nc2cc(OC)c(NC(=O)c3cccs3)cc2OC)c1` gave PRMT1 inh 3, HTRA1 inhibitor 6, TCR CD3 inh 3, mABHD4 FP -2 and SIAE inh 6.
C/C(=N\Nc1nc(-c2cc(C)ccc2C)cs1)c1cc2ccccc2oc1=O was read as PRMT1 inh -1, HTRA1 inhibitor -2, TCR CD3 inh 11, mABHD4 FP -5 and SIAE inh -11.
For CCOC(=O)c1ccc(NC(=S)N2CCSC2c2ccc(Br)cc2)cc1 (stereo unspecified) the results were PRMT1 inh 82*, HTRA1 inhibitor -23, TCR CD3 inh 7, mABHD4 FP -3, SIAE inh 6 and PRMT1 confirm 5.
COc1ccc(CNC(=O)c2[nH]c(C(F)(F)F)nc2-c2ccccc2)cc1OC was read as PRMT1 inh -6, TCR CD3 inh 1, mABHD4 FP 1 and SIAE inh 5.
`O=C(CS(=O)(=O)c1ccccc1)Nc1nnc(Cc2ccccc2)s1` gave PRMT1 inh 11, HTRA1 inhibitor -5, TCR CD3 inh -5, mABHD4 FP 0 and SIAE inh 7.
For C=CCc1cccc2cc(C(=O)Nc3ccccc3C(=O)O)c(=O)oc12 the results were PRMT1 inh 36*, TCR CD3 inh 2, mABHD4 FP -10, SIAE inh -16 and PRMT1 confirm 18.
`O=C1CC(N2CCC(O)(c3ccc(Cl)cc3)CC2)C(=O)N1` (stereo unspecified) gave PRMT1 inh 54*, HTRA1 inhibitor -5, TCR CD3 inh 2, mABHD4 FP -7, SIAE inh -4 and PRMT1 confirm 2.
Screening CCCCCNC(=O)C(c1ccccc1F)n1c(=O)c(-c2ccco2)nc2ccccc21 (stereo unspecified) returned PRMT1 inh 31*, TCR CD3 inh -6, mABHD4 FP -26, SIAE inh -22 and PRMT1 confirm 25*.
Screening C[C@H](CO)N1C[C@H](C)[C@@H](CN(C)C(=O)c2cnccn2)Oc2cc(C#CCC3CCCC3)ccc2S1(=O)=O returned PRMT1 inh 1, HTRA1 inhibitor -5, TCR CD3 inh 0, mABHD4 FP 8 and SIAE inh 1.
`Cc1cc(C)nc(SCC(=O)c2cc3ccccc3oc2=O)n1` gave PRMT1 inh 25*, HTRA1 inhibitor 1, TCR CD3 inh 5, mABHD4 FP 4, SIAE inh 5 and PRMT1 confirm 8.
Screening O=C(c1ccc(Cl)c(S(=O)(=O)N2CCc3ccccc32)c1)N1CCN(c2ccccc2O)CC1 returned PRMT1 inh 1, HTRA1 inhibitor -24, TCR CD3 inh -5, mABHD4 FP 3 and SIAE inh 2.
For N#Cc1c(SCC(=O)Nc2ccccc2C(F)(F)F)sc2c(O)cc(=O)[nH]c12 the results were PRMT1 inh 31*, HTRA1 inhibitor -21, TCR CD3 inh 10, mABHD4 FP -28, SIAE inh -7 and PRMT1 confirm 5.
For CN(C)C(=O)c1ccc(SC(=S)NCc2ccccc2)cc1 the results were PRMT1 inh 59*, TCR CD3 inh 5, mABHD4 FP 8, SIAE inh -1 and PRMT1 confirm 69*.
`COc1ccc(CN2C[C@H](COCc3ccccc3)Oc3cccc(F)c3S2(=O)=O)cc1` gave PRMT1 inh -4, TCR CD3 inh -3, mABHD4 FP -9 and SIAE inh -4.
`CCN(CC)C(=O)Cn1cnc2sc(C)c(S(=O)(=O)N3CCC(C)CC3)c2c1=O` gave PRMT1 inh 3, HTRA1 inhibitor -1, TCR CD3 inh 8, mABHD4 FP 5 and SIAE inh 2.
Screening COc1cccc(-n2c(-c3cccc(S(=O)(=O)N(C)C)c3)n[nH]c2=S)c1 returned PRMT1 inh -3, HTRA1 inhibitor -1, TCR CD3 inh 3, mABHD4 FP 0 and SIAE inh 1.
Screening O=C(O)/C=C/C(=O)c1ccc2c(c1)CCc1ccccc1-2 returned PRMT1 inh 56*, HTRA1 inhibitor -15, TCR CD3 inh -1, mABHD4 FP -2, SIAE inh -13 and PRMT1 confirm 72*.
For COc1ccc2[nH]c3c(c2c1)CCN1C(=O)C(CC(=O)NCCCN(C)C)C[C@H](C(=O)N2CCCCC2)[C@@]31C (stereo partly specified) the results were PRMT1 inh 2, HTRA1 inhibitor 4, TCR CD3 inh 5, mABHD4 FP 2 and SIAE inh 1.
Screening CCc1nc2c(OCCc3cccc(OC)c3)cccn2c1N(C)C(=O)c1ccc(OC)cc1 returned PRMT1 inh 2, TCR CD3 inh -9, mABHD4 FP -2 and SIAE inh 5.
`O=C(NC1=NCCS1)c1csc2ccccc12` gave PRMT1 inh 27*, HTRA1 inhibitor -1, TCR CD3 inh 1, mABHD4 FP -3, SIAE inh 0 and PRMT1 confirm 9.
`Cc1cccc(CNC(=O)C(C)n2nc(C)c3c(C)n(-c4ccccc4)nc3c2=O)c1` (stereo unspecified) gave PRMT1 inh -2, HTRA1 inhibitor -3, TCR CD3 inh 7, mABHD4 FP -4 and SIAE inh -6.
For COCCN(C(=S)Nc1c(C)cc(C)cc1C)C(C)c1cccnc1 (stereo unspecified) the results were PRMT1 inh 74*, HTRA1 inhibitor 1, TCR CD3 inh 1, mABHD4 FP 4, SIAE inh 3 and PRMT1 confirm 63*.
`O=C1CC(N2CCC(Cc3ccccc3)CC2)C(=O)N1CCc1ccccc1` (stereo unspecified) gave PRMT1 inh 47*, HTRA1 inhibitor -5, TCR CD3 inh 4, mABHD4 FP 4, SIAE inh 2 and PRMT1 confirm 5.
`COC(=O)C1=C(C)N(Cc2ccc(C(F)(F)F)cc2)C(=NCc2ccc(OC)cc2)NC1c1ccccc1` (stereo unspecified) gave PRMT1 inh -4, TCR CD3 inh -1, mABHD4 FP 28 and SIAE inh 9.
For COc1cccc(-c2nc(=S)c3c(n2Cc2ccco2)CCCC3)c1 the results were PRMT1 inh 26*, HTRA1 inhibitor -18, TCR CD3 inh -4, mABHD4 FP -6, SIAE inh -10 and PRMT1 confirm 1.
For CCCCCCSc1cccc(-c2nc3cc(C)ccn3c2NC2CCCCC2)c1 the results were PRMT1 inh -2, HTRA1 inhibitor -6, TCR CD3 inh 3, mABHD4 FP 18 and SIAE inh 0.
Screening CC(C)(C)c1nnc(SCC(=O)c2ccccc2)n(N)c1=O returned PRMT1 inh 75*, HTRA1 inhibitor 6, TCR CD3 inh -1, mABHD4 FP 0, SIAE inh 0 and PRMT1 confirm 57*.
CC1CCOC(c2coc3ccccc3c2=O)O1 (stereo unspecified) was read as PRMT1 inh -1, HTRA1 inhibitor 1, TCR CD3 inh -4, mABHD4 FP 3 and SIAE inh -3.
